Screens (PubChem BioAssay)
Rows were chosen to be rich in hits. Some 1% of all compounds tested hit in one or more screens of this group.
Neddylation inh: inhibitors of cullin neddylation, primary screen, biochemical, TR-FRET, uHTS, NAE and Ubc12 | NEDD8-conjugating enzyme Ubc12 (Homo sapiens) + NEDD8-activating enzyme E1 regulatory … | 360,000 compounds, 0.58% hits | AID 651699, 2012 | inhibition, % at 25 µM; in the data active = inhibition above about 36%
DDE Tn7 FP inh: inhibitors of Tn7 peptide binding to fibrin DD(E), primary screen, biochemical, fluorescence polarization, human fibrin, Tn7 probe | 370,000 compounds, 0.13% hits | Fibrinogen beta chain (Homo sapiens), P02675 | inhibition, % at 8.3 µM | FP displacement of FITC-Tn7 peptide from fibrin DD(E); 0% = median of compound wells per plate | AID 720508, 2013;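 active = inhibition above the mean of compounds falling within the control limits plus 3 SD of them, cut at about 14% in these data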;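 also: 0% = plate median of compound wells and 100% = 10 µM Aha-Tn7 peptide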
Target sequence (P02675 whole entry, looked up): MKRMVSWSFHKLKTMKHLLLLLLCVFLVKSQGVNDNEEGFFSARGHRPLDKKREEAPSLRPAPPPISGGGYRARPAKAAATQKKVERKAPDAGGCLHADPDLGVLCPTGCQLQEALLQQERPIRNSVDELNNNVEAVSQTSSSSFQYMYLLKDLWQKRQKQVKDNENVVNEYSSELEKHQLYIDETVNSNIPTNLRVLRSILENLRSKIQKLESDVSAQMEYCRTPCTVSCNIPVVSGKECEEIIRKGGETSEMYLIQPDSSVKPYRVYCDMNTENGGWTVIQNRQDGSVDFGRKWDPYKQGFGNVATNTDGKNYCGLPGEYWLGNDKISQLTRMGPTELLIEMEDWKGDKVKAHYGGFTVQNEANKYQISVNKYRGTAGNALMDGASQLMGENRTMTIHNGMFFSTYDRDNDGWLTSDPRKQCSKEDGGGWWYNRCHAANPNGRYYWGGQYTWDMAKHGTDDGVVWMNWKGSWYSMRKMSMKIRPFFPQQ
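Assay system: Fibrin-DD(E) protein isolated from polymerized human fibrin clots; read-out basis: percent inhibition; medium: Tris/NaCl/CaCl2 buffer, pH 7.8; signal: FP measurement; incubation: 10 min plus 3 h, room temperature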
PKA-R1A activ: activators of PKA-R1A holoenzyme, primary screen, biochemical, fluorescence polarization, Cy5-IP20, bovine R1A, mouse PKAc; cAMP-dependent protein kinase type I-alpha regulatory subunit (Bos taurus) + …; PKA-R1A dissociation; scaled: DMSO 0%, 113 µM cGMP 100%; activation, % at 11.4 µM; 340,000 compounds, 0.083% hits; AID 504707, 2011;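 active = percent activation above the mean of all tested compounds plus 3 SD, cut at about 19% in these data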;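 also: higher means more PKAc released from R1A so a rise in polarization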
PKA-R2B activ: activators of PKA-R2B holoenzyme, primary screen, biochemical, fluorescence polarization, Cy5-IP20, human | cAMP-dependent protein kinase catalytic subunit beta (Homo sapiens) + cAMP-dependent … | PKA-R2B holoenzyme dissociation; R2B truncated from residue 108, S112A mutant; 0% DMSO only, 100% 113 µM cGMP | activation, % at 11.4 µM | 340,000 compounds, 0.079% hits | AID 504700, 2011;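 active = activation above a cutoff set at the mean over all compounds plus 3 SD, cut at about 18% in these data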;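 also: higher means more holoenzyme dissociation and a rise in polarization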
DDE Tn6 FP inh: inhibitors of Tn6 peptide binding to fibrin DD(E), primary screen, biochemical, fluorescence polarization, human fibrin, Tn6 probe; Fibrinogen beta chain (Homo sapiens), P02675; Fibrin DD(E) TRITC-Tn6 fluorescence polarization displacement; inhibition, % at 8.3 µM; 370,000 compounds, 0.21% hits; AID 720509, 2013;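 active = inhibition above a per-campaign cutoff: mean of compounds within control limits plus 3 SD, cut at about 15% in these data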;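 also: 0% = median of all compound wells on the plate and 100% = blocking peptide control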
R1A FP artifact: FP signal interference without PKA proteins, confirmation, artefact control for PKA-R1A activator project, biochemical, fluorescence polarization, triplicate; 280 compounds, 7% hits; activation, % at 11.4 µM; AID 504799, 2011; shares compounds with PKA-R1A activ; Cy5-IP20 peptide alone, fluorescence polarization artifact counterscreen;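 active = mean activation over triplicate runs exceeds the adjusted cutoff derived for the parent primary screen, cut at about 19% in these data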;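 also: no PKA protein present so any polarization rise reflects compound interference; 0% = tracer peptide mix alone and 100% = mix with added PKA catalytic subunit; higher means stronger polarization artifact and likely false positive in parent screen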
PKA-R1A confirm: activators of PKA-R1A holoenzyme, confirmation, biochemical, fluorescence polarization, Cy5-IP20, triplicate; shares compounds with PKA-R1A activ; 280 compounds, 9% hits; PKA-R1A holoenzyme dissociation; activation, % at 11.4 µM;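 active = mean activation over replicate wells exceeds the adjusted hit threshold taken from the earlier primary screen, cut at about 20% in these data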;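 also: 0% = holoenzyme mix with DMSO only and 100% = cGMP-activated control wells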
* hit, by the source's call.

For CC(C)C(=O)Nc1c2c(nc3c1CCC3)CCCC2 the results were Neddylation inh -9.7, DDE Tn7 FP inh 1.9, PKA-R1A activ 23.9*, PKA-R2B activ 4.9, DDE Tn6 FP inh 8.0, R1A FP artifact 3.3 and PKA-R1A confirm -0.1.
For CCC(CO)n1cnnc1-c1ccncc1 (stereo unspecified) the results were Neddylation inh 0.1, DDE Tn7 FP inh -0.7, PKA-R1A activ 20.3*, PKA-R2B activ 7.2, DDE Tn6 FP inh 9.0, R1A FP artifact 2.9 and PKA-R1A confirm -2.6.
Cc1c(-c2ccccc2)[n+](=O)c(-c2ccc(Cl)cc2)c(C)n1[O-] was read as Neddylation inh -9.5, DDE Tn7 FP inh -1.0, PKA-R1A activ 18.8*, PKA-R2B activ -2.6, DDE Tn6 FP inh -6.5, R1A FP artifact 4.8 and PKA-R1A confirm 3.1.
Cc1cc(C)n2[nH]c(=O)c(N=Nc3ccc(S(N)(=O)=O)cc3)c2n1 was read as Neddylation inh -62.2, DDE Tn7 FP inh 1.1, PKA-R1A activ -14.2, PKA-R2B activ -5.3 and DDE Tn6 FP inh 2.0.
Cc1c(C(=O)Nc2ccc(Oc3ccccc3)cc2)sc2nc3n(c(=O)c12)CCC3 was read as Neddylation inh -18.0, DDE Tn7 FP inh -2.1, PKA-R1A activ 20.8*, PKA-R2B activ 0.8, DDE Tn6 FP inh -6.4, R1A FP artifact -1.6 and PKA-R1A confirm 0.0.
For COC(=O)c1cc(S(=O)(=O)NCC2CCN(C(=O)C(=O)c3cccs3)CC2)cs1 the results were DDE Tn7 FP inh 0.2 and DDE Tn6 FP inh -8.3.
`COC(=O)C1=C(C)N(C)C(=NCc2ccc3c(c2)OCO3)NC1c1ccc(C(F)(F)F)cc1` (stereo unspecified) gave DDE Tn7 FP inh -2.1 and DDE Tn6 FP inh 11.5.
CCCCNC(=O)c1cn(CC)c2cc(N3CCN(C)CC3)c(F)cc2c1=O was read as DDE Tn7 FP inh -4.5 and DDE Tn6 FP inh -7.4.
O=C1N(C2CCCC2)C[C@@H]2C[C@@H](c3cccn3-c3ccccn3)N3CCC[C@@]123 was read as Neddylation inh 8.3, DDE Tn7 FP inh -3.2, PKA-R1A activ 20.5*, PKA-R2B activ 5.0, DDE Tn6 FP inh 0.3, R1A FP artifact 1.8 and PKA-R1A confirm 2.0.
For CC(C)C(=O)NNC(=O)c1cc2sccc2s1 the results were Neddylation inh -8.6, DDE Tn7 FP inh -13.8, PKA-R1A activ 22.7*, PKA-R2B activ -2.0, DDE Tn6 FP inh 3.5, R1A FP artifact -0.9 and PKA-R1A confirm 2.1.
For CC1CCCN(c2cccc3c2S(=O)(=O)N([C@H](C)c2ccccc2)C[C@@H](COCc2ccccc2)O3)C1 (stereo partly specified) the results were DDE Tn7 FP inh -9.7 and DDE Tn6 FP inh -5.5.
Cc1ccc(N=Nc2c(=O)[nH]n3c(C)cc(C)nc23)cc1 was read as Neddylation inh -91.3, DDE Tn7 FP inh -0.6, PKA-R1A activ 22.7*, PKA-R2B activ 3.2, DDE Tn6 FP inh -3.8, R1A FP artifact 6.0 and PKA-R1A confirm 6.2.
For CCCCCNc1nc(NCCCO)c(C#N)c2c1CN(C)CC2 the results were DDE Tn7 FP inh 2.5, PKA-R1A activ 11.5, PKA-R2B activ 0.5 and DDE Tn6 FP inh 9.0.
For CC(NC(=O)C1CCCC1)C1CC2CCC1C2 (stereo unspecified) the results were Neddylation inh 9.0, DDE Tn7 FP inh 0.5, PKA-R1A activ 19.7*, PKA-R2B activ -3.1, DDE Tn6 FP inh -2.7, R1A FP artifact 1.9 and PKA-R1A confirm 0.4.
For CC(C)CCOc1ccc(C(=O)N2CCCC2C(=O)O)cc1 (stereo unspecified) the results were Neddylation inh 0.7, DDE Tn7 FP inh 2.6, PKA-R1A activ 19.9*, PKA-R2B activ -1.9, DDE Tn6 FP inh -1.9, R1A FP artifact 3.0 and PKA-R1A confirm 1.6.
COCCN(C(=O)CSc1nc2nc(C)cc(C)n2n1)c1c(N)n(Cc2ccccc2)c(=O)[nH]c1=O was read as Neddylation inh -6.3, DDE Tn7 FP inh -0.4, PKA-R1A activ 20.0*, PKA-R2B activ -0.9, DDE Tn6 FP inh -1.6, R1A FP artifact 5.2 and PKA-R1A confirm 2.6.
Screening COC[C@H]1CCCN1c1ccc2c(c1)O[C@@H]1CCN(C1)S2(=O)=O returned DDE Tn7 FP inh -3.3 and DDE Tn6 FP inh -8.5.
For Cc1cc2ccccn2c1C(=O)c1ccc(Cl)c([N+](=O)[O-])c1 the results were Neddylation inh -8.5, DDE Tn7 FP inh 5.4, PKA-R1A activ 20.3*, PKA-R2B activ 1.0, DDE Tn6 FP inh 3.7, R1A FP artifact -1.9 and PKA-R1A confirm -2.4.
Screening CCOc1ccc(C=Nn2c(-c3cccc(OC(C)C)c3)n[nH]c2=S)cc1 returned DDE Tn7 FP inh 3.6 and DDE Tn6 FP inh -1.5.
`COC1=CC(=O)OC(c2ccccc2C(F)(F)F)C1` (stereo unspecified) gave Neddylation inh -13.8, DDE Tn7 FP inh 7.3 and DDE Tn6 FP inh 5.4.
O=C(NCc1cccs1)C1C2C=CC3(CN(Cc4ccccc4)C(=O)C13)O2 (stereo unspecified) was read as DDE Tn7 FP inh 10.1 and DDE Tn6 FP inh -4.6.
For O=C(Nc1ccc(Oc2cccnc2)cc1)C1CCN(Cc2ccccc2)CC1 the results were Neddylation inh -3.2, DDE Tn7 FP inh 1.2, PKA-R1A activ 18.7*, PKA-R2B activ 1.8, DDE Tn6 FP inh -4.2, R1A FP artifact 2.4 and PKA-R1A confirm 1.2.
`Cc1ccc(-c2csc3nc4ccc(C(=O)NCCO)cc4c(=O)n23)cc1` gave DDE Tn7 FP inh 0.2, PKA-R1A activ 2.5, PKA-R2B activ -11.5 and DDE Tn6 FP inh 0.2.
`Cn1c(COc2ccccc2)nnc1SCC(=O)Nc1ccccc1-c1ccccc1` gave DDE Tn7 FP inh 6.5 and DDE Tn6 FP inh -1.0.
